From ChEMBL document CHEMBL1133434, “Novel retinoic acid receptor alpha agonists: syntheses and evaluation of pyrazole derivatives” (Bioorg Med Chem Lett, 2000)

Key:
[1] = target: T1, Retinoic acid receptor alpha (Homo sapiens) (UniProt P10276); assay: Relative transcriptional activation in CV-1 cells expressing RAR alpha receptor compared to ATRA; type: functional, cell-based; details: Cercopithecidae
T1 sequence (whole entry): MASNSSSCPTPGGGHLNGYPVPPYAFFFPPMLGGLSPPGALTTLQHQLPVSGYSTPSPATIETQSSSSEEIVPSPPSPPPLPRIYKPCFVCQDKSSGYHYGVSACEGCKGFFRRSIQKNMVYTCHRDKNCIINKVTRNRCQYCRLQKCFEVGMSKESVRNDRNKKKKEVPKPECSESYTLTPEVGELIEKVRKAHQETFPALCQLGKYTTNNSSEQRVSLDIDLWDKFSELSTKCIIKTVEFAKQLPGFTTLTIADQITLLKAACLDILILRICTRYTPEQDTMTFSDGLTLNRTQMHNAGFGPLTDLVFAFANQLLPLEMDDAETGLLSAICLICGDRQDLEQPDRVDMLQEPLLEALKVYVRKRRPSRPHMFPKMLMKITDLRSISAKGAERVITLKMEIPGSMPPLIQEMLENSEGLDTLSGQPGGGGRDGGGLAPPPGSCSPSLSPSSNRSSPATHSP

HL-60 = assay: Effective dose for induction of HL-60 cell differentiation; type: functional, Homo sapiens
Outline: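 HL-60 cells treated with retinoid. Differentiation scored by the CD11b marker. Activity expressed relative to ATRA, as EC30/ATRA EC30.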

[2] = target: T2, Retinoic acid receptor gamma (Homo sapiens) (UniProt P13631); assay: Inhibition of [3H]ATRA-Hl60 binding to Retinoic acid receptor gamma relative to ATRA; Not detectable
T2 sequence (whole entry): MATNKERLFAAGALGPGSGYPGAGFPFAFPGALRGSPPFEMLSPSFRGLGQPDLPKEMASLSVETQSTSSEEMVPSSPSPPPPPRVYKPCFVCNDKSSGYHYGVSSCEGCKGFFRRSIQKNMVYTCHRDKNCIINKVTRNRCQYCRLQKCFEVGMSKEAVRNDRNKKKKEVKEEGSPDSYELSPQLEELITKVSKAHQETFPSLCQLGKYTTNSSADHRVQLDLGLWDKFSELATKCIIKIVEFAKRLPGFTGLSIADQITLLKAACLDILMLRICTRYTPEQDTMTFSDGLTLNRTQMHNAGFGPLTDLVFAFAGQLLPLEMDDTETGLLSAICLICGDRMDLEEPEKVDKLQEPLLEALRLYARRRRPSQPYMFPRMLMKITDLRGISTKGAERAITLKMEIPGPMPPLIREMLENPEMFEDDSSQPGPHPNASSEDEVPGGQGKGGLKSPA
Outline: (§1)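 Competitive binding at individual RAR subtypes, run with [3H]ATRA as radioligand. Affinity is given as IC50 relative to that of ATRA.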

[3] = target: T3, Retinoic acid receptor beta (Homo sapiens) (UniProt P10826); assay: Relative transcriptional activation in CV-1 cells expressing RAR beta receptor compared to ATRA; type: functional, cell-based; details: Cercopithecidae
T3 sequence (whole entry): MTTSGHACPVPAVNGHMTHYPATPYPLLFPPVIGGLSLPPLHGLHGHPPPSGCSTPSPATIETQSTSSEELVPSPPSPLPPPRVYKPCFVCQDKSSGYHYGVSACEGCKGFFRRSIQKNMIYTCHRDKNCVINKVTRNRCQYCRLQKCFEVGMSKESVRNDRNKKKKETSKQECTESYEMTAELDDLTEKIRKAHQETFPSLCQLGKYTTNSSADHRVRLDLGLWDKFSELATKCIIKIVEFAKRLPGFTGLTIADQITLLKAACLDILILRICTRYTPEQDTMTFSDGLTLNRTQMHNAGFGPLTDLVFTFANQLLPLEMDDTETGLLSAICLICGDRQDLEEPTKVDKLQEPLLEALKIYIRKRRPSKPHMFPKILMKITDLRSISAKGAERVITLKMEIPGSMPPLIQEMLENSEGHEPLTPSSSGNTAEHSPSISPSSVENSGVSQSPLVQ

[4] = target: T3, Retinoic acid receptor beta (Homo sapiens); assay: Inhibition of [3H]ATRA-Hl60 binding to Retinoic acid receptor beta relative to ATRA; outline: as §1
[5] = target: T2, Retinoic acid receptor gamma (Homo sapiens); assay: Relative transcriptional activation in CV-1 cells expressing RAR gamma receptor compared to ATRA; type: functional, cell-based; details: Cercopithecidae
[6] = target: T2, Retinoic acid receptor gamma (Homo sapiens); assay: Inhibition of [3H]ATRA-Hl60 binding to Retinoic acid receptor gamma relative to ATRA; outline: as §1
[7] = target: T3, Retinoic acid receptor beta (Homo sapiens); assay: Inhibition of [3H]ATRA-Hl60 binding to Retinoic acid receptor beta relative to ATRA; Not detectable; outline: as §1
[8] = target: T1, Retinoic acid receptor alpha (Homo sapiens); assay: Relative transcriptional activation in CV-1 cells expressing RAR alpha receptor compared to ATRA; Not detectable; type: functional, cell-based; details: Cercopithecidae
[9] = target: T3, Retinoic acid receptor beta (Homo sapiens); assay: Relative transcriptional activation in CV-1 cells expressing RAR beta receptor compared to ATRA; Not detectable; type: functional, cell-based; details: Cercopithecidae
[10] = target: T2, Retinoic acid receptor gamma (Homo sapiens); assay: Relative transcriptional activation in CV-1 cells expressing RAR gamma receptor compared to ATRA; Not detectable; type: functional, cell-based; details: Cercopithecidae

| Structure (SMILES) | Relative EC30 [1] [nM] | ED30 (HL-60) [nM] | Relative IC50 [2] [nM] | Relative EC30 [3] [nM] | Relative IC50 [4] [nM] | Relative EC30 [5] [nM] | Relative IC50 [6] [nM] | Relative IC50 [7] [nM] | Relative EC30 [8] [nM] | Relative EC30 [9] [nM] | Relative EC30 [10] [nM] |
| --- | --- | --- | --- | --- | --- | --- | --- | --- | --- | --- | --- |
| CC(C)c1cc(-c2ccc(-c3ccc(C(=O)O)cc3)[nH]2)nn1C(C)C | 0.19 | 0.27 | > 1000 | 1.8 | 660 | 14 |  |  |  |  |  |
| CC(C)c1cc(-c2ccc(-c3ccc(C(=O)O)cc3)[nH]2)nn1C(C)(C)C | 0.22 | 0.05 |  | 0.63 | 110 | 2.3 | 70 |  |  |  |  |
| CC(C)c1cc(-c2ccc(-c3ccc(C(=O)O)cc3)[nH]2)nn1CC(F)(F)F | 1 | 0.62 | > 1000 | 15 |  | 88 |  | > 1000 |  |  |  |
| Cc1ccc(C)c(-n2nc(-c3ccc(-c4ccc(C(=O)O)cc4)[nH]3)cc2C(C)C)c1 |  | >10000 | > 1000 |  |  |  |  | > 1000 | > 10000 | > 10000 | > 10000 |
| CC1=C(/C=C/C(C)=C/C=C/C(C)=C/C(=O)O)C(C)(C)CCC1 [TRETINOIN] |  | 1.5 |  |  |  |  |  |  |  |  |  |
